As usually defined, the MFC is the smallest concentration meeting the test's criterion for killing the fungus. One may read the MIC as the least concentration at which growth counts as inhibited.

Converted amounts (≈) assume the structure as drawn. Bounds are passed on as bounds.

The text below walks through data of ChEMBL document CHEMBL1124711, “Design and synthesis of 14 alpha-methyl-15-aza-D-homosterols as novel antimycotics” (1990).

In assay [1] the test system is Candida albicans. The assay is described as follows: Minimum fungicidal concentration was determined against Candida albicans 3153A strain. Type of assay: functional. The method in brief: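 Fungicidal endpoint: lowest drug concentration whose subcultures were negative or grew fewer than three colonies.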
For assay [2], the system named is Candida albicans. The assay is described as follows: Minimum inhibitory concentration was determined against Candida albicans 3153A strain. Type of assay: functional.
Assay [3] concerns Mus musculus. Briefly: The number of survivors/total infected at day 14 was determined after (ip) administration of 2 mg/kg in Candida albicans infected mice; 4/10. Type of assay: functional.
For assay [4], the system named is Mus musculus. The assay is described as follows: The number of survivors/total infected at day 14 was determined after (ip) administration of 2 mg/kg in Candida albicans infected mice; 6/10. The format is functional.
The subject of assay [5] is Mus musculus. The assay is described as follows: The number of survivors/total infected at day 14 was determined after (ip) administration of 1 mg/kg in Candida albicans infected mice; 10/10.
The mark [6] stands for this setting: Candida albicans, read-out: MFC.
[7] abbreviates: Candida albicans, read-out: MIC.

As for `CC(C)CCC[C@@H](C)C1CCN[C@@]2(C)C3=CCC4C(C)(C)[C@@H](O)CC[C@]4(C)C3CC[C@]12C` (stereo partly drawn), the MFC against Candida albicans [1] and with Candida albicans [1] (setting [6]) was 3.1 µg/mL (≈ 6.99 µM) in each case. The MIC against Candida albicans [2] and in the assay with Candida albicans [2] (setting [7]) was 1.6 µg/mL (≈ 3.61 µM) each time.
Regarding `CC(C)CCC[C@@H](C)C1CCN[C@@]2(C)C3=C(CC[C@]12C)[C@@]1(C)CC[C@H](O)CC1CC3` (stereo partly drawn), the MFC against Candida albicans [1] and with Candida albicans [1] (setting [6]) was 6.3 µg/mL (≈ 15.2 µM) throughout. For the same compound, the minimum inhibitory concentration (MIC) against Candida albicans [2] and in the assay on Candida albicans [2] (setting [7]) was 3.1 µg/mL (≈ 7.46 µM) in each case. The compound further yielded a No. of survivors in the assay with Mus musculus [3] of 4.
As to `CC(C)CCC[C@@H](C)C1CCN[C@@]2(C)C3=CCC4C[C@@H](O)CC[C@]4(C)C3CC[C@]12C` (stereo partly drawn), the minimum fungicidal concentration (MFC) against Candida albicans [1] and in the assay with Candida albicans [1] (setting [6]) was 6.3 µg/mL (≈ 15.2 µM) each time. The minimum inhibitory concentration (MIC) in the assay on Candida albicans [2] and in the assay with Candida albicans [2] (setting [7]) was 1.6 µg/mL (≈ 3.85 µM) each time. The same compound registered a No. of survivors in the assay with Mus musculus [4] of 6.
As for `CC(C)CCC[C@@H](C)C1CC(=O)N[C@@]2(C)C3=CCC4C[C@@H](O)CC[C@]4(C)C3CC[C@]12C` (stereo partly drawn), in the assay on Candida albicans [2] (setting [7]), the MIC is more than 100 µg/mL.
`CC(C)[C@@H](C)/C=C/[C@@H](C)C1CCN[C@@]2(C)C3=CCC4C[C@@H](O)CC[C@]4(C)C3CC[C@]12C` (stereo partly drawn): the MFC in the assay on Candida albicans [1] and in the assay with Candida albicans [1] (setting [6]) was 6.3 µg/mL (≈ 14.7 µM) in each case. Also, the MIC in the assay on Candida albicans [2] and in the assay with Candida albicans [2] (setting [7]) was 0.8 µg/mL (≈ 1.87 µM) each time.
As for `CC(C)[C@@H](C)/C=C/[C@@H](C)C1CCN[C@@]2(C)C3=CCC4C(C)(C)[C@@H](O)CC[C@]4(C)C3CC[C@]12C` (stereo partly drawn), the MFC with Candida albicans [1] and with Candida albicans [1] (setting [6]) was 6.3 µg/mL (≈ 13.8 µM) throughout. Also, the MIC in the assay on Candida albicans [2] and with Candida albicans [2] (setting [7]) was 1.6 µg/mL (≈ 3.51 µM) throughout.
For the compound `OC(Cn1cncn1)(Cn1cncn1)c1ccc(F)cc1F` [FLUCONAZOLE], the minimum inhibitory concentration (MIC) in the assay on Candida albicans [2] and in the assay on Candida albicans [2] (setting [7]) was 0.8 µg/mL (≈ 2.61 µM) throughout.
As for `C[C@@H]1[C@H](O)[C@@H](C)/C=C/C=C/C=C/C=C/C=C/C=C/C=C/[C@H](O[C@@H]2O[C@H](C)[C@@H](O)[C@H](N)[C@@H]2O)C[C@@H]2O[C@](O)(C[C@@H](O)C[C@@H](O)[C@H](O)CC[C@@H](O)C[C@@H](O)CC(=O)O[C@H]1C)C[C@H](O)[C@H]2C(=O)O` [AMPHOTERICIN B], the MIC in the assay with Candida albicans [2] and in the assay with Candida albicans [2] (setting [7]) was 0.16 µg/mL (≈ 0.173 µM) in each case. Further, in the assay with Mus musculus [5], the No. of survivors is reported as 10.
